# Laboratory results from ChEMBL document CHEMBL4004846, “Synthesis and antitrypanosomal activities of novel pyridylchalcones” (Eur J Med Chem, 2017).
# Calls of active or inactive are those of the source. No cut-off for these calls is given here.
# Columns and labels:
# [1] = Selectivity index, ratio of IC50 for human KB cells to IC50 for Trypanosoma brucei rhodesiense STIB900; type: toxicity; conditions: read-out: Ratio IC50
# Outline: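 SI is calculated as the KB-cell IC50 divided by the T. b. rhodesiense STIB900 IC50.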
# Leishmania donovani [2] = experiment: Antileishmanial activity against Leishmania donovani HU3 amastigote forms infected in CD-1 mouse macrophages at 10 uM after 2 to 3 days by Giemsa staining based microscopic method relative to control; type: functional
# KB = experiment: Cytotoxicity against human KB cells after 72 hrs by Alamar blue assay; type: cell-based
# Outline: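 Human nasopharyngeal carcinoma KB cells were grown in RPMI 1640 with 10% heat-inactivated foetal calf serum at 37°C and 5% CO2. Monolayers were exposed to compounds for 72 h. Alamar Blue was then added for 2-4 h and fluorescence read at 530/580 nm. IC50 was derived by sigmoidal regression from the mean of two independent triplicate experiments.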
# [3] = tested on: Trypanosoma brucei rhodesiense; experiment: Antitrypanosomal activity against Trypanosoma brucei rhodesiense STIB900 after 72 hrs by Alamar blue assay; type: functional; conditions: STIB900, 72 h
# Outline: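 T. b. rhodesiense STIB 900 bloodstream forms (1 x 10³ per well) incubated with 3-fold serial drug dilutions from DMSO stocks (20 mM) diluted in medium, 37°C, 5% CO2, 72 h, in triplicate. Drug-free controls and medium-only blanks were included. Alamar Blue was then added for 2-4 h and fluorescence read at ex 530/em 580 nm. IC50 is the mean of two independent experiments.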
# Leishmania donovani [4] = experiment: Antileishmanial activity against Leishmania donovani HU3 amastigote forms infected in CD-1 mouse macrophages at 30 uM after 2 to 3 days by Giemsa staining based microscopic method relative to control; type: functional
SMILES,selectivity ratio [1],Activity (Leishmania donovani [2]),IC50 (KB) [µM],IC50 [3] [µM],inhibition at 30 µM (Leishmania donovani [4]) [%]
O=C(/C=C/c1cccnc1)c1ccc(F)c(F)c1,29,inactive,20.7,0.72,–
O=C(/C=C/c1cccnc1)c1ccc2c(c1)OCO2,12,inactive,59.4,4.83,–
O=C(/C=C/c1cccc(Br)c1)c1cccnc1,63,inactive,43.7,0.69,–
O=C(/C=C/c1cccnc1)c1ccccc1,11,inactive,7.7,0.72,–
O=C(CC(CC(=O)c1cccc(Br)c1)c1cccnc1)c1cccc(Br)c1,15,inactive,181,12.2,–
O=C(/C=C/c1ccccc1)c1cccc(Br)c1,19,inactive,18.4,0.96,13.8
O=C(/C=C/c1ccncc1)c1cccc(Br)c1,36,inactive,23.7,0.65,–
O=C(/C=C/c1cccnc1)c1cccc(Br)c1,47,inactive,13.5,0.29,39.7
O=C(/C=C/c1cccnc1)c1cccc(Cl)c1,21,inactive,12.7,0.62,2.7
O=C(/C=C/c1cccnc1)c1cccnc1,17,inactive,17,1.02,–
COc1cc([C@@H]2c3cc4c(cc3[C@H](O)[C@H]3COC(=O)[C@H]23)OCO4)cc(OC)c1OC [PODOFILOX],–,–,0.058,–,–
O=C(/C=C/c1cccnc1)c1cccc(O)c1,19,inactive,21.7,1.15,–
COc1ccc(C(=O)/C=C/c2cccnc2)cc1,23,inactive,21.7,0.94,–
COc1ccccc1C(=O)/C=C/c1cccnc1,20,inactive,22.7,1.14,–
O=C(/C=C/c1cccnc1)c1ccc(Br)cc1,23,inactive,7.9,0.34,11.6
O=C(/C=C/c1ccccn1)c1cccc(Br)c1,37,inactive,14.7,0.4,–
O=C(/C=C/c1cccnc1)c1ccccc1Br,> 8,inactive,> 300,37.8,–
COc1cccc(C(=O)/C=C/c2cccnc2)c1,6,inactive,2.3,0.41,–
COc1ccc(C(=O)/C=C/c2cccnc2)cc1OC,24,inactive,22.8,0.98,–
